# Test results from the RNAGym collection of RNA variant scans (doi:10.1126/science.aae0568).
# Fewer inactive variants are shown than the library holds.
# B1: tRNA (parent)
# chain: GUUCCGUUGGCGUAAUGGUAACGCGUCUCCCUCCUAAGGAGAAGACUGCGGGUUCGAGUCCCGUACGGAACG
# Variants of: B1
# Test: yeast fitness relative to wild type (ratio to wild type); higher = fitter; tRNA-Arg(CCU), competitive growth, 37 C, YPD
# Method in brief: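 For this measurement, the tRNA-Arg(CCU) gene was varied by chemical synthesis at a 3% per-site mutation rate across 69 sites, and each variant was placed at the native genomic locus in Saccharomyces cerevisiae. The pooled strains went through a 24-hour competition in YPD at 37°C in six parallel replicates, with amplicons from start and end populations read by 100-nucleotide paired-end sequencing. Darwinian fitness relative to wild type followed from the change in each genotype's frequency. Genotypes needed ≥ 100 starting reads, and estimates < 0.5 were set to 0.5.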
row,Variant,yeast fitness
1,U8A A42C,0.648
2,U8A G18C C27U G51C C55A C62U A65U G68A A69U,≤ 0.5
3,U8A C31U,0.631
4,U8A C24U A40U A42C A65C A69C,≤ 0.5
5,U8A C27G A42U,≤ 0.5
6,U8A C33U C66A,≤ 0.5
7,U8A C29G U32C,≤ 0.5
8,U8A C22G G25A C27A C33U C49G A65C,0.608
9,U8A G23A C30G A65U,0.55
10,U8A C27A C49U A69U,≤ 0.5
11,U8A C31U U59A,≤ 0.5
12,U8A C27U A42G,≤ 0.5
13,U8A G18A C30A U32A U35G G67A,0.527
14,U8A C61U,0.718
15,U8A C11G G56A,0.583
16,U8A C24U,0.834
17,U8A C11G A65G,0.857
18,U8A G9A C24G A69G,≤ 0.5
19,U8A C46A,0.657
20,U8A G10A G38C,≤ 0.5
21,U8A G10A U13C A14U C27G U47C C62A,≤ 0.5
22,U8A G17A C24U A69C,0.693
23,U8A G18A C30A U32A U35G C55U G67A,≤ 0.5
24,U8A C24A U28C G68U,0.531

row,Variant,yeast fitness
1,U8A G9C A57C,0.701
2,U8A G38A G48C G67A,0.69
3,U8A G12A A45C,≤ 0.5
4,U8A A45U,0.818
5,U8A A45C,0.692
6,U8A C31G A65U,≤ 0.5
7,U8A C61A G67A,0.528
8,U8A C22U,0.634
9,U8A G18A C30G A40C U47C,≤ 0.5
10,U8A A43U A70G,0.532
11,U8A G10C G12C C34G G67U,≤ 0.5
12,U8A C29U G51C G67A,0.536
13,U8A C24A U28A G58A,0.584
14,U8A G23A C30U U35C,≤ 0.5
15,U8A C24U U28C A40C,≤ 0.5
16,U8A C11A C24U A40U,≤ 0.5
17,U8A G23C,≤ 0.5
18,U8A G10C C27A G48A,≤ 0.5
19,U8A C24A G52C,≤ 0.5
20,U8A G9A A21C,≤ 0.5
21,U8A C34U A43U U59C,0.619
22,U8A C27U A42G C62G G68A,≤ 0.5
23,U8A G12C G17A C29U G38A G44C G50A,≤ 0.5
24,U8A C22U A36G A40C U47A,≤ 0.5

row,Variant,yeast fitness
1,U8A C29A U47C,≤ 0.5
2,U8A C11U A70C,0.622
3,U8A C31U G58A C61G C66U,≤ 0.5
4,U8A C24A U28C,≤ 0.5
5,U8A G18A A69C,≤ 0.5
6,U8A C24A C30U G48C,≤ 0.5
7,U8A C11U A43U C61A A65U,≤ 0.5
8,U8A G25A G48C C62A,≤ 0.5
9,U8A C29U C62U A70U,≤ 0.5
10,U8A G12A A14C G67U,0.65
11,U8A C11U A21C A69C,≤ 0.5
12,U8A C30U G58C,≤ 0.5
13,U8A C24U A40U A42G A45U,≤ 0.5
14,U8A C27U A40G C55U A57U,≤ 0.5
15,U8A G23C G56A,0.539
16,U8A C29U,0.692
17,U8A G12C G17A C33U A40G G41C,≤ 0.5
18,U8A C11A,0.674
19,U8A C27U A40G C49U C55G,0.554
20,U8A C49U,0.779
21,U8A C55U,≤ 0.5
22,U8A C55G,≤ 0.5
23,U8A C33A A40G,≤ 0.5
24,U8A C33A A40C,≤ 0.5

row,Variant,yeast fitness
1,U8A C30U A42G A57C,≤ 0.5
2,U8A C11U A21C G56C G68C,≤ 0.5
3,U8A C29U C30G,≤ 0.5
4,U8A G12A A21G C62U,0.697
5,U8A C33U A36U A70G,≤ 0.5
6,U8A G17A U26C C29G U35A A42G A69U,≤ 0.5
7,U8A A42U A43U,0.58
8,U8A G9A C24U U53C C60G,≤ 0.5
9,U8A C11A C24A C29A C34U C61G,≤ 0.5
10,U8A C27A,0.625
11,U8A G23A A36G,≤ 0.5
12,U8A A43U C49U C55A,≤ 0.5
13,U8A G10C C34U C61U U64G,≤ 0.5
14,U8A G18C U19C A20C A36G U64A G67C,≤ 0.5
15,U8A C22U C34G A36U A57G A65C,≤ 0.5
16,U8A C30G C62U G67C,0.546
17,U8A G25A C33G A42G G50A,≤ 0.5
18,U8A C11U C46U G68A,≤ 0.5
19,U8A C22U C49U A69C A70C,0.545
20,U8A C29U G51C C55U,0.526
21,U8A C22U U35C,≤ 0.5
22,U8A C22G A43U G52A U54C G56U U64C,≤ 0.5
23,U8A C29G C60U G67A A69U,≤ 0.5
24,U8A G23A U32G C60U U64G A69C,≤ 0.5

row,Variant,yeast fitness
1,U8A G38C,0.647
2,U8A C29A G39A,≤ 0.5
3,U8A C30G C61A,≤ 0.5
4,U8A C27A U47C,0.558
5,U8A C29G A65G C66G,0.57
6,U8A A43U,0.763
7,U8A C46A U54C,0.666
8,U8A G18C C24A U26A U32C,≤ 0.5
9,U8A C34U A65U,≤ 0.5
10,U8A G10C G12C C34G C61G,≤ 0.5
11,U8A G18C C24A C27U U32C U54G C55U,≤ 0.5
12,U8A G18C G25C C60U U64A,≤ 0.5
13,U8A C29G C62G,0.576
14,U8A G12A C33U A37G C62A,≤ 0.5
15,U8A G18A C30A U32A U35G G56A C60A C62G C66A,≤ 0.5
16,U8A A70C,0.776
17,U8A G9C A15G U54A,≤ 0.5
18,U8A A65U,0.708
19,U8A A65G,0.855
20,U8A A65C,0.837
21,U8A C34A A45C A65C,0.718
22,U8A C34U A36G A45U U64A,≤ 0.5
23,U8A G10A G67C A69U,≤ 0.5
24,U8A C22U A36U C49G A69C,0.631

row,Variant,yeast fitness
1,U8A G17A U32A A43G,≤ 0.5
2,U8A C66U,0.775
3,U8A C66G,0.582
4,U8A C11A C66U,0.585
5,U8A C29G A40G A70G,≤ 0.5
6,U8A C30U C46A U54A A57G,≤ 0.5
7,U8A G18C A36U C66U,0.505
8,U8A C31A C61U,≤ 0.5
9,U8A C22U U59A,≤ 0.5
10,U8A G23C G56U A65U,≤ 0.5
11,U8A A43C A65U,≤ 0.5
12,U8A C22G U35C A70G,≤ 0.5
13,U8A G18A G52A U59A G67C,≤ 0.5
14,U8A C33U A65U,0.502
15,U8A C33U A65G,≤ 0.5
16,U8A G18C C27U C46A G50A C62U,≤ 0.5
17,U8A C30U A40U G52C,≤ 0.5
18,U8A C30A,0.604
19,U8A C29U G51C A57G,≤ 0.5
20,U8A C11U G25A C33A A40U C61A C62U,≤ 0.5
21,U8A G9A U19G C24G,0.551
22,U8A G25C C31G,≤ 0.5
23,U8A C34U C61A,≤ 0.5
24,U8A G38A U54A,≤ 0.5

row,Variant,yeast fitness
1,U8A A45G A65U,≤ 0.5
2,U8A C11U G25C G39C C55U,≤ 0.5
3,U8A G18A C27U C31A,≤ 0.5
4,U8A C61U G63C A65G,≤ 0.5
5,U8A G18C G25C A45U C49G,≤ 0.5
6,U8A C11U G25A C33A A40U A69U,≤ 0.5
7,U8A C22G G25A C27A C33U A57C G68C,≤ 0.5
8,U8A C24G U26A G50A,≤ 0.5
9,U8A G18C,≤ 0.5
10,U8A G18A G25A C33U G51A G56A C66U,≤ 0.5
11,U8A C60G G67A,≤ 0.5
12,U8A A42U U59A,≤ 0.5
13,U8A G12A A20C,≤ 0.5
14,U8A C33U,≤ 0.5
15,U8A G18A C30G U32A U35G G67A,≤ 0.5
16,U8A C22G G25A C27A C33U C49G,0.642
17,U8A C60U,0.551
18,U8A G18A U47G U54A,≤ 0.5
19,U8A G12A C62A,0.53
20,U8A G18C G25C C60U C61A,≤ 0.5
21,U8A G18C C66U,≤ 0.5
22,U8A C30G C46A G63A G67A,≤ 0.5
23,U8A C11U A20G G25C G39C,≤ 0.5
